C2C12 statin: suppressors of statin myotoxicity in C2C12 myotubes, primary screen, cell-based, single point, plate reader | C2C12 myotubes + simvastatin, ATP luminescence, 48 h; scaled: DMSO 0, geranylgeraniol control 100 | rescue of ATP level, % at 7.49 µM | 330,000 compounds, 0.78% hits | AID 602340, 2012;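 active = mean ATP rescue above about 67%, or every replicate alone reaching that limit, limit read from the data, passing the limit was not always enough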;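 note: myotubes were challenged with 10 µM simvastatin during compound exposure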
SUMO Mot1 rescue: yeast Mot1-301 growth rescue at high temperature, primary screen, SUMOylation pathway inhibitor project, S. cerevisiae, ATP luminescence, 38.5C; S. cerevisiae Mot1-301 growth rescue; percent above DMSO median, 100 means doubled; growth rescue, % at 18.8 µM; 320,000 compounds, 1% hits; AID 2716, 2010;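 active = every valid replicate shows activation above 250% relative to neutral control wells; inactive = the rest, any valid replicate at or below 250%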
Cneo AK release: Cryptococcus neoformans cell lysis inducers, primary screen, AK release luminescence, single concentration. C. neoformans lysis, adenylate kinase release luminescence, 4 h; normalised: neutral wells 0, clomiphene wells 100. lysis activity, % at 15 µM. 360,000 compounds, 0.2% hits. AID 651654, 2012;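 active = mean lysis activity across replicates of at least 80%, whatever share of replicates individually reach that level; inactive = mean lysis activity below 80%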
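Schedule: static 4 h at 37 °C with compound, 1 h detection; system: C. neoformans cells; benchmarks: Clomiphene as positive control; buffer or medium: fresh YPD medium; measure: luminescence rise reflecting yeast cell lysis; measured by: luminescent adenylate kinase detection reagent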
Efflux pump mplx: inhibitors of Candida efflux pumps in yeast, primary screen, S. cerevisiae, Nile Red, multiplex; S. cerevisiae Candida pump triplex; inhibition, % at 10 µM; 330,000 compounds, 0.44% hits;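 active = plate passing quality check with inhibition over a set limit, or well fluorescence over plate mean plus 4 SD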;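 note: Nile Red retained in pooled yeast measured as flow cytometry median fluorescence; higher means more Nile Red kept so more efflux inhibition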
Mot1 SUMO dose: growth restoration of Mot1-301 yeast on galactose, dose response, SUMO pathway inhibitor project, whole organism, S. cerevisiae, ATP luminescence, cherry-picked samples; shares compounds with SUMO Mot1 rescue; S. cerevisiae Mot1-301 galactose growth, 24 h; -100 = growth of slx-deleted rescue strain; 2,300 tested, under 10 active; growth activity, percent, % at 42 µM; AID 493004, 2010;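 active = Signal drops as the depositor expects, and the fitted half-maximal dose is no more than ten times the top valid tested dose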;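 note: more negative values mean stronger growth rescue toward the control strain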
A number is an active result; . = inactive; ? = inconclusive; / = not tested or not shown; + = active, no number. A selection: hits, their analogues and other compounds. The true share with any hit is near 1.8%.

SMILES	C2C12 statin	SUMO Mot1 rescue	Cneo AK release	Efflux pump mplx	Mot1 SUMO dose
CC1CCC(NC(=O)Nc2cccs2)CC1 (centres undefined)	/	.	.	.	/
CCC(=O)N(Cc1ccc2c(c1)OCO2)Cc1cc2cc(OC)ccc2[nH]c1=O	.	375.6	.	.	.
CCOC(=O)c1cnc2c(OC)cccc2c1N1CCN(c2ccccc2OC)CC1	/	+	.	.	.
OCCN(CCCn1c(C(F)(F)F)nc2ccccc21)c1nc(CN2CCCCC2)cs1	.	.	.	.	/
Cc1c(C(=O)NC(C)C)oc2c1-c1[nH]ncc1CC2	.	+	.	.	.
CC(C)c1ccc(C2/C(=C(\O)c3ccc4c(c3)OCCO4)C(=O)C(=O)N2CCN2CCOCC2)cc1 (centres undefined)	.	.	.	.	/
Cc1cccc(-n2c(=O)[nH]c3c(C(N)=O)nc(-c4ccccc4Cl)nc32)c1	.	.	.	.	/
CC(C)C[C@@H](CO)N1CCN(Cc2cccnc2)CCC1=O	.	621	.	.	.
Nc1ccccc1SC(CC(=O)c1ccccc1)c1ccccc1 (centres undefined)	.	/	.	/	/
Cc1ccc(N2C(=O)[C@@H]3[C@H](C2=O)C2c4ccccc4C=NN2[C@@H]3C(=O)c2ccc(Cl)cc2)cc1 (some centres undefined)	/	.	/	.	/
CCOC(=O)c1ccc(N2CN(CCc3ccccc3)CNC2=S)cc1	/	.	.	.	/
O=S(=O)(NCCN1CCCC1)c1cccc2cccnc12	.	814.6	.	.	.
CCCCn1c2c(c(=O)n(C)c1=O)C(c1ccc(OC)cc1)N1CCCCCC1=N2 (centres undefined)	.	+	.	.	.
Cc1nnc2n1N=CC=C(C(C)(C)C)S2	.	.	.	.	/
CCOc1ccc(CN(C)c2nc(-c3cccnc3)nc3ccccc23)cc1OC	.	.	.	.	/
CCC(=O)N1CCC(C)(C(=O)NCc2cccc(OC)c2)C1 (centres undefined)	.	/	.	/	/
Cc1cccc(C(=O)N/C(=C\c2ccco2)C(=O)N2CCCC2)c1	.	.	.	.	/
c1ccc2cc(Cn3ccnc3)ccc2c1	.	413.1	.	.	.
CCCOc1ccc(C(F)(F)F)cc1NC(=O)CN1C(=O)C(=O)N(CC)C1=O	.	.	.	.	/
COc1ccc(Cl)cc1Cn1c(C)c(C(=O)NCc2cccc(Cl)c2)sc1=O	.	/	.	/	/
Cc1ccc(-c2nnc3c4ccccc4c(C)nn23)cc1S(=O)(=O)N1CCN(C)CC1	.	.	.	.	/
CCC(O)(C#CCN1CCCCC1)CC	/	.	/	.	/
OCCc1c[nH]c2cc(F)ccc12	.	566	.	.	.
CC(=O)Nc1ccc(S(=O)(=O)Nc2ccc3c(c2)C(=O)OC3)cc1	/	703.7	/	.	.
Cc1ccc(N2CN(CCc3ccccc3)CNC2=S)cc1	.	419.0	.	.	.
SMILES	C2C12 statin	SUMO Mot1 rescue	Cneo AK release	Efflux pump mplx	Mot1 SUMO dose
Clc1ccc(N=c2ssnc2Cl)nc1	/	654.8	/	.	.
Cc1ccc(S(=O)(=O)Oc2ccc(/C=C3\N=C(c4cccc(C)c4)OC3=O)cc2)cc1	.	+	.	.	.
NC(=O)C1CCCN(CCc2ccccc2)C1 (centres undefined)	.	.	/	.	/
O=C(CN1C(=O)NC2(CCCC2)C1=O)Nc1nc2ccccc2[nH]1	.	553	.	.	.
COc1ccccc1N1C(=O)c2ccccc2NC1C(OC)OC (centres undefined)	.	+	.	.	.
CC1=C(C(N)=O)C(c2ccccn2)n2nc(SCc3ccccc3Cl)nc2N1 (centres undefined)	.	384	.	.	.
Cc1ccc(CNC(=O)c2ccc3c(=O)[nH]c4c(C(=O)NCC5CCCO5)sc(=S)n4c3c2)cc1 (centres undefined)	.	.	.	.	/
c1csc(-c2noc(CN3CCN4CCCC4C3)n2)c1 (centres undefined)	.	.	.	.	/
COc1ccc(N2C(=O)CSC2c2ccc([N+](=O)[O-])cc2)cc1 (centres undefined)	.	580.5	.	.	.
Cc1nc2c(-c3ccc(F)cc3)cnn2c2c1CCC2	/	582.5	/	.	.
C[C@@H]1CCCCO[C@@H](CN(C)C(=O)NC2CCCCC2)[C@@H](C)CN([C@@H](C)CO)C(=O)c2cc(NC(=O)Cc3ccccc3)ccc2O1	/	/	.	/	/
CC(C)Cc1nc(C(N)=O)c2[nH]c(=O)n(-c3ccc(F)cc3)c2n1	.	.	.	.	/
COC(=O)c1ccccc1NC(=O)CSc1nnnn1CC(=O)O	.	616.1	.	.	.
O=C(C[C@@H]1CC[C@@H]2[C@H](COC[C@@H](O)CN2Cc2cccc(C(F)(F)F)c2)O1)NCc1ccccc1	.	/	.	/	/
CC(C)(C)C(=O)C(Cl)C(=O)Nc1ccccc1 (centres undefined)	/	604.1	/	.	.
C[C@H]1CN([C@@H](C)CO)C(=O)c2cc(NS(=O)(=O)c3cn(C)cn3)ccc2O[C@@H]1CN(C)S(=O)(=O)c1ccccc1	/	/	.	/	/
CCOC(=O)c1ccc(NC(=O)N2CCc3ccccc3C2)cc1	.	.	.	.	/
Oc1c(Br)cc(Br)cc1/C=N/n1c(-c2ccccc2)n[nH]c1=S	.	643.7	.	.	.
C[C@@H]1CN([C@H](C)CO)C(=O)Cc2cc(NC(=O)CCCCCC(=O)Nc3ccccc3N)ccc2O[C@@H]1CN(C)Cc1ccccc1	?	/	.	/	/
COc1cc2ccc(NC(C)=O)cc2cc1OC	.	/	.	/	/
COc1ccccc1CCNC(=O)/C(=C/c1cccnc1)NC(=O)c1ccccc1	.	391.2	/	.	.
O=C(/C=C/c1ccc(F)cc1)NCC1(c2ccccc2)CCOCC1	.	541.7	.	.	.
O=C(NNC(=O)c1ccc(-n2cncn2)c([N+](=O)[O-])c1)c1ccc(Cl)cc1	.	672	.	.	.
COc1ccc(S(=O)(=O)NC(C)C(=O)NCc2ccccn2)cc1Cl (centres undefined)	.	386	.	.	.
Cc1ccccc1N1CCN(C2CCCN(C(=O)CCN3CCCO3)C2)CC1 (centres undefined)	.	.	.	.	/
SMILES	C2C12 statin	SUMO Mot1 rescue	Cneo AK release	Efflux pump mplx	Mot1 SUMO dose
COc1ccc(CC(=O)Nc2sc3c(c2C(N)=O)CCCC3)cc1	.	.	.	.	/
Cc1cc(C(F)F)n2ncc(C(=O)NCCc3ccc(Cl)cc3)c2n1	.	540	.	.	.
Cc1ccccc1C(=O)/C=C1\NC(=O)CS1	/	367.9	/	.	.
CCOc1ccc(N(C(C)C(=O)N2CCCCCC2)S(C)(=O)=O)cc1 (centres undefined)	.	.	.	.	/
CC(NC(=O)Cc1ccccc1)c1nc2ccccc2[nH]1 (centres undefined)	.	.	.	.	/
O=C1c2nccnc2C(=O)N1c1ccc(C(F)(F)F)cc1	/	588	/	.	.
CC(C)(C)c1cc(=O)n(-c2ccccc2)[nH]1	/	.	/	.	/

Source: PubChem BioAssay (several laboratories)
